How the values were obtained:
[1] = tested on: Cl-PARP, Cl-caspase 3; test: Western blot of apoptotic proteins; type: cell-based; settings: HepG2, 24 h
Method in brief: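 Treated HepG2 lysates (24 h exposure, RIPA buffer with protease inhibitors, BCA-normalised) were denatured at 100 °C for 5 min and run on 10–15% SDS-PAGE, then transferred to PVDF. Membranes were blocked in 5% milk, with primary antibody overnight at 4 °C and HRP secondary for 1 h at room temperature, and developed by ECL. Band intensity was normalised to β-actin; mean ± SD of three separate experiments.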

[2] = tested on: CDK4 and Cyclin D1; test: Western blot of cell cycle regulators; type: cell-based; settings: HepG2, 24 h
Method in brief: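 For the immunoblot, HepG2 cells were treated at several concentrations for 24 h and lysed in RIPA buffer with protease inhibitors. Equal BCA-quantified protein was boiled for 5 min and resolved on 10–15% SDS-PAGE, then transferred to PVDF. Blots were blocked in 5% milk, incubated with primary antibody overnight at 4 °C and HRP secondary for 1 h, and detected by ECL. Band densities were quantified, with β-actin as loading control.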

[3] = tested on: HepG2 cells; test: Lactate dehydrogenase; type: cell-based; settings: HepG2, 24 h
Method in brief: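 HepG2 cells were seeded at 1 × 10^4 per well and exposed to a range of test compound concentrations for 24 h. Culture supernatant was mixed with LDH detection reagent and kept 30 min in the dark at ambient temperature. OD was read at 490 nm, with each sample in triplicate.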

[4] = tested on: HepG2; test: In vitro anti-proliferation assay; type: cell-based
[5] = tested on: GSDME-N, Cl-caspase3; test: Western blot of pyroptosis markers; type: cell-based; settings: HepG2, 24 h
Method in brief: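 HepG2 cells were treated 24 h at the indicated concentrations, then lysed in RIPA with protease inhibitors (10 min on ice, 4 °C spin). Protein was measured by BCA, and equal amounts were boiled 5 min at 100 °C, run on 10–15% SDS-PAGE and transferred to PVDF. Membranes were blocked in 5% milk, probed with primaries overnight at 4 °C, then HRP secondary 1 h at room temperature. Detection was by ECL, with densitometry against β-actin; data are mean ± SD of three experiments.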

[6] = tested on: HepG2 cells; test: Colony formation assay; type: cell-based; settings: HepG2, 14 days
Method in brief: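 HepG2 cells were plated at 1000 per well in 6-well plates. After 24 h they were treated with a range of concentrations, with the medium refreshed every other day, and kept in fresh medium for 10–14 days. Colonies were fixed in methanol for 15 min, stained with 0.5% crystal violet for 15 min, photographed and counted manually.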

[7] = biological target: T1, HDAC6 (Homo sapiens, UniProt Q9UBN7); test: HDAC inhibitory assay, HDAC6; type: biochemical
T1 sequence (Q9UBN7 1-1215): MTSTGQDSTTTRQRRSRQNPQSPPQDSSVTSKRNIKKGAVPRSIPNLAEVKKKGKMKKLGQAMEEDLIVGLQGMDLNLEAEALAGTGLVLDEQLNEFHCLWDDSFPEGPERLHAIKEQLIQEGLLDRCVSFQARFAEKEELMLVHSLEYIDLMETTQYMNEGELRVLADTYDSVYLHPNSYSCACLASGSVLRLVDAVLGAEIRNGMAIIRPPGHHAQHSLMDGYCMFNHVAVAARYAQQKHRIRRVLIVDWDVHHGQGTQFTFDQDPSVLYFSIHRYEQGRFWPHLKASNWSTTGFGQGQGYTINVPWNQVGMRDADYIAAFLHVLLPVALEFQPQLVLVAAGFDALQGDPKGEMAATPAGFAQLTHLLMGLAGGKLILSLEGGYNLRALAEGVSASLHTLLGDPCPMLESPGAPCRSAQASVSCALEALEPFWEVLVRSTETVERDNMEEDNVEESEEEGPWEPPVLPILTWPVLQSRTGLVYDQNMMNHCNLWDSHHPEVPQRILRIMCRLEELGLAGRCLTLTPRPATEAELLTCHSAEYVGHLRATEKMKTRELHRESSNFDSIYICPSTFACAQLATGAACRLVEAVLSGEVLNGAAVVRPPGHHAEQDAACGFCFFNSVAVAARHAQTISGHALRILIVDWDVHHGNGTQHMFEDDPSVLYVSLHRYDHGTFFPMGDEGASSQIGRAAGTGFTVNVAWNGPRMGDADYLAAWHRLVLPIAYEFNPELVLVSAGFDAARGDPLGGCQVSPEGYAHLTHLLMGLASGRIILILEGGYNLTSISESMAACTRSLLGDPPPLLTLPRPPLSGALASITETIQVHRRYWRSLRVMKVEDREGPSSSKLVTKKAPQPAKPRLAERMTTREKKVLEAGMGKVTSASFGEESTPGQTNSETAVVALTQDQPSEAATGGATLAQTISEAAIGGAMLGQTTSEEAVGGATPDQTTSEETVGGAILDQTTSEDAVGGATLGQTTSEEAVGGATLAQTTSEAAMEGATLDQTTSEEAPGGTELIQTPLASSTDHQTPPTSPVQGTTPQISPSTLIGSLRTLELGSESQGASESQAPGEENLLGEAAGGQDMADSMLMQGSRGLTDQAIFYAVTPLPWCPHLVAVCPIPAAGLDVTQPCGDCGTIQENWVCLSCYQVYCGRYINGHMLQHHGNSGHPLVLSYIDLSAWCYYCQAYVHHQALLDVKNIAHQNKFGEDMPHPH

[8] = tested on: HepG2 xenografts; test: HepG2 xenograft model; type: in vivo, BALB/c nude mice
Method in brief: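 Male BALB/c nude mice, 5–6 weeks old, were housed under SPF conditions (25 °C, 65% humidity, 12-h light/dark). They were implanted subcutaneously with 1 × 10^6 HepG2 cells. […] Excised tumors were immunostained for Ac-H3, Ac-H4, cleaved caspase-3, GSDME-N and Ki67, then image-scored over 5 fields.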

[9] = tested on: HepG2 cells; test: Reactive oxygen species; type: cell-based; settings: HepG2, 24 h
[10] = tested on: γH2AX; test: γH2AX immunofluorescence assay; type: cell-based; settings: HepG2, 24 h, in comparison to SAHA
Method in brief: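 HepG2 cells were grown on coverslips at 1 × 10^5 per well and treated over a concentration range for 24 h. Cells were fixed in 4% formaldehyde, then blocked and permeabilised in PBS-BSA with 0.3% Triton X-100 for 15 min at room temperature. Anti-γH2AX was applied overnight at 4 °C, then goat anti-rabbit IgG (1:500) for 30 min at room temperature. Nuclei were counterstained with DAPI and imaged by confocal microscopy.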

[11] = tested on: HepG2 cells; test: Annexin V-FITC/PI apoptosis analysis; type: cell-based; settings: 48 h
[12] = tested on: acetylated H3/H4; test: Western blot of acetylated histone levels in HepG2 cells; type: cell-based; settings: HepG2, 0.2, 0.5 µM, 24 h
Method in brief: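 HepG2 cells were exposed to the test compound for 24 h, then lysed in RIPA buffer with protease inhibitors (10 min on ice) and centrifuged at 4 °C. Protein was measured by BCA, and equal amounts were denatured at 100 °C for 5 min. Blots were run on 10–15% SDS-PAGE and transferred to PVDF. Anti-acetyl-H3 was used at 1:1000, overnight at 4 °C, then HRP secondary antibody for 1 h at room temperature, with ECL detection. Bands were quantified against β-actin; mean ± SD of three separate experiments.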

[13] = biological target: HDAC1 (Homo sapiens, UniProt Q13547); test: HDAC inhibitory assay, HDAC1; type: biochemical
[14] = tested on: HepG2 cells; test: Cell cycle analysis by flow cytometry; type: cell-based; settings: HepG2, 0.5μM; for G2/M: control 25.34%; for S: control 32.99%; for G0/G1: control 41.67%

HDAC1, sequence (Q13547 whole entry): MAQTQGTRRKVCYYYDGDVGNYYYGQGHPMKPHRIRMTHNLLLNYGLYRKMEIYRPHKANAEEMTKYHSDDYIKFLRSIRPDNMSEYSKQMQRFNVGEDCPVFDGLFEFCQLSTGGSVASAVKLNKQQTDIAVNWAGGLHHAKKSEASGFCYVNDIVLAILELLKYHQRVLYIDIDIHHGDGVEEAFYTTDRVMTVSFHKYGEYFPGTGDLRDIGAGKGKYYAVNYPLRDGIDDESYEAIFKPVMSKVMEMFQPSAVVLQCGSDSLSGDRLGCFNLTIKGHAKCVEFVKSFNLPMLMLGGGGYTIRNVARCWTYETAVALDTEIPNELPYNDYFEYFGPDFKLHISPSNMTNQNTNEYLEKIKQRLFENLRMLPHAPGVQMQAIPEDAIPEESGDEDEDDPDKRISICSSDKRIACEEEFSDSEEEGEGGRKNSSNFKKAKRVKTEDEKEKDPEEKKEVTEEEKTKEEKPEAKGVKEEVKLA

Row | HDAC6 inhibitory activity relative to SAHA [7] | Ac-H3/H4, Cl-caspase3 and GSDME-N in tumor tissues ([8]; IHC at end of treatment) | HDAC1 inhibitory activity relative to SAHA [13] | SMILES | expression of Cl-PARP, Cl-caspase 3 [1] | levels of CDK4 and Cyclin D1 [2] | LDH release [3] | antiproliferative activity, times higher than SAHA [4] [times] | GSDME N-terminal fragment level [5] | levels of active caspase-3 [5] | colony formation [6] | tumor growth inhibition ([8]; 10 mg/kg, ip, every two days, three weeks) | Ki67 immunostaining of tumor tissues ([8]; IHC at end of treatment) | ROS levels [9] | nuclear γH2AX levels [10] | apoptosis of HepG2 cells ([11]; 0.2 µM) [%] | apoptosis of HepG2 cells ([11]; 0.5 µM) [%] | level of acetyl-H3 and H4 [12] | G2/M [14] [%] | S [14] [%] | G0/G1 [14] [%]
1 | eightfold better | induced the increase of Ac- H3/H4 | tenfold better | COc1ccc(N(Cc2csc(-c3ccccc3)n2)C(=O)CCCCCC(=O)NO)cc1 [Compound 15a, N^1-hydroxy-N^7-(4-methoxyphenyl)-N^7-((2-phenyl-4-thiazolyl)methyl)heptanediamide] | upregulate the expression of Cl-PARP, Cl-caspase 3 in a dose-dependent manner | significantly reduced the levels of CDK4 and Cyclin D1 in a dose-dependent manner | markedly increased | ~25 | elevated levels of the N-terminal fragment of gasdermin E (GSDME) | elevated | suppress the formation of colonies in a dose-dependent manner | superior inhibition observed at 10 mg/kg compared to that of SAHA | dose-dependent reduction in Ki67 immunostaining | dose-dependently increased | induce γH2AX expression at a much lower concentration range | 28.2 | 46.5 | increased the level of acetyl-H3 and H4 in a dose-dependent manner | 22.85 | 13.72 | 61.42
2 | eightfold better | – | tenfold better | COc1ccc(N(Cc2csc(-c3ccc(C)cc3)n2)C(=O)CCCCCC(=O)NO)cc1 [Compound 15d, N^1-hydroxy-N^7-(4-methoxyphenyl)-N^7-((2-(4-tolyl)-4-thiazolyl)methyl)heptanediamide] | upregulate the expression of Cl-PARP, Cl-caspase 3 in a dose-dependent manner | significantly reduced the levels of CDK4 and Cyclin D1 in a dose-dependent manner | markedly increased | ~15 | elevated levels of the N-terminal fragment of gasdermin E (GSDME) | elevated | suppress the formation of colonies in a dose-dependent manner | – | – | dose-dependently increased | induce γH2AX expression at a much lower concentration range | 30 | 41.9 | increased the level of acetyl-H3 and H4 in a dose-dependent manner | 24.34 | 18.3 | 57.36
